This passage reports inhibition and IC50 results from ChEMBL document CHEMBL1926558, “Searching for the Multi-Target-Directed Ligands against Alzheimer's disease: discovery of quinoxaline-based hybrid compounds with AChE, H₃R and BACE 1 inhibitory activities” (Bioorg Med Chem, 2011).

Where “and” joins values, the source holds several entries; their conditions need not be identical. Equal entries are not always repeated. Calls of active or inactive are those of the source. The rule behind the calls is not given here.

Assay [1] has as its target T1, Histamine H3 receptor (Homo sapiens, UniProt Q9Y5N1). Kind of assay: Antagonist activity at histamine H3 receptor expressed in HEK293 cells co-transfected with pCRE-Luc gene assessed as inhibition of forskolin/histamine-induced cAMP accumulation at 1 uM after 5 hrs by luciferase reporter gene assay. The format is functional, cell-based.
Assay [2] addresses Histamine H1 receptor (Homo sapiens) (UniProt P35367). Kind of assay: Antagonist activity at histamine H1 receptor expressed in HEK293 cells co-transfected with pCRE-Luc gene assessed as inhibition of forskolin/histamine-induced cAMP accumulation at 1 uM after 5 hrs by luciferase reporter gene assay. The format is functional, cell-based. The gist of the method:
(§1)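 HEK-293 cells stably expressing H1R or H2R were grown in DMEM with 10% FBS and penicillin/streptomycin at 37 °C under 5% CO2. Transfectants were selected with 800 µg/mL G418. cAMP accumulation was induced by 1 µM histamine with test compound present and read out by CRE-luciferase transcription.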

Assay [3] deals with Histamine H2 receptor (Homo sapiens) (UniProt P25021). Kind of assay: Antagonist activity at histamine H2 receptor expressed in HEK293 cells co-transfected with pCRE-Luc gene assessed as inhibition of forskolin/histamine-induced cAMP accumulation at 1 uM after 5 hrs by luciferase reporter gene assay. The format is functional, cell-based. The gist of the method:
as §1

Assay [4] addresses T2, Histamine H4 receptor (Homo sapiens, UniProt Q9H3N8). Kind of assay: Antagonist activity at histamine H4 receptor expressed in HEK293 cells co-transfected with pCRE-Luc gene assessed as inhibition of forskolin/histamine-induced cAMP accumulation at 1 uM after 5 hrs by luciferase reporter gene assay. The format is functional, cell-based.
The target of assay [5] is T3, Acetylcholinesterase (Rattus norvegicus, UniProt P37136).
T3 sequence (P37136 whole entry): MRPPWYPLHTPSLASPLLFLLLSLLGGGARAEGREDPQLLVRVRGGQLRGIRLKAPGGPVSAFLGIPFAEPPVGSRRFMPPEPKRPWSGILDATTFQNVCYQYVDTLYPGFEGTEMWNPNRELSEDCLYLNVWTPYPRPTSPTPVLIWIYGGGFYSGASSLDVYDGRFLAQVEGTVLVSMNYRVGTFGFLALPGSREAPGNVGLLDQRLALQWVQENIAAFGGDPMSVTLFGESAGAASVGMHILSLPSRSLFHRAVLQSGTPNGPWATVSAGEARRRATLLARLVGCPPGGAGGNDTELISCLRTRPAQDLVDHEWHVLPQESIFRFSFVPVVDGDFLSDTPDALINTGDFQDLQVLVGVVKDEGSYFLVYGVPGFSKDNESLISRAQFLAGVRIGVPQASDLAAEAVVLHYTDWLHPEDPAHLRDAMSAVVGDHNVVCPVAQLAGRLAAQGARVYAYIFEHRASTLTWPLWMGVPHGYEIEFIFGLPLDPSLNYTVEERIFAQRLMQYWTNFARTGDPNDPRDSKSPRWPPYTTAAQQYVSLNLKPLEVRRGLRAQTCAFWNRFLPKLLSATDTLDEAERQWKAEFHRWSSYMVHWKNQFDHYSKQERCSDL
In words: Inhibition of AChE in rat cortex homogenates using acetylthiocholine iodide as substrate after 15 mins by Ellman's method.

Assay [6] deals with T1, Histamine H3 receptor. Kind of assay: Inverse agonist activity at histamine H3 receptor expressed in HEK293 cells co-transfected with pCRE-Luc gene assessed as inhibition of forskolin/histamine-induced cAMP accumulation after 5 hrs by luciferase reporter gene assay. The format is functional, cell-based.
Assay [7] concerns the target T1, Histamine H3 receptor. Kind of assay: Antagonist activity at histamine H3 receptor expressed in HEK293 cells co-transfected with pCRE-Luc gene assessed as inhibition of forskolin/histamine-induced cAMP accumulation after 5 hrs by luciferase reporter gene assay. The format is functional, cell-based.
In assay [8] the target is Acetylcholinesterase (Homo sapiens, UniProt P22303).
Chain of Acetylcholinesterase (Homo sapiens, UniProt P22303) (P22303 whole entry): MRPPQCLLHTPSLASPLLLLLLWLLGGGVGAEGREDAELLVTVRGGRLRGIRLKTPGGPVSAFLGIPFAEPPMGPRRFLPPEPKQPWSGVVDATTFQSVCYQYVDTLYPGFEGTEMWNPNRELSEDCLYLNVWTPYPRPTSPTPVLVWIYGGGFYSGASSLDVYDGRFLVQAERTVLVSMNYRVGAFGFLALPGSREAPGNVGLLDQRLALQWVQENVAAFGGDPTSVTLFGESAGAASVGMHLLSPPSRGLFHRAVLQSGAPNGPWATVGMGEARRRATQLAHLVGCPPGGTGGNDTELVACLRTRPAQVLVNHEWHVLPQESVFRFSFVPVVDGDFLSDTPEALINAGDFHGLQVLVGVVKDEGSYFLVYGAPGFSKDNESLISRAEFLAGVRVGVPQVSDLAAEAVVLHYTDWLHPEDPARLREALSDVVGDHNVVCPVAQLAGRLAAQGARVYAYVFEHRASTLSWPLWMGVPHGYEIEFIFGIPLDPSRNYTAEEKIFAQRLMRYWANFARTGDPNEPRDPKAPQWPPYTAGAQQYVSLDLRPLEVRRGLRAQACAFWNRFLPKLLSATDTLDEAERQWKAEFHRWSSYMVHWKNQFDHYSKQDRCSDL
In assay [9] the target is T2, Histamine H4 receptor. In words: Antagonist activity at histamine H4 receptor expressed in HEK293 cells co-transfected with pCRE-Luc gene assessed as inhibition of forskolin/histamine-induced cAMP accumulation after 5 hrs by luciferase reporter gene assay. The format is functional, cell-based.

T1 sequence (Q9Y5N1 whole entry): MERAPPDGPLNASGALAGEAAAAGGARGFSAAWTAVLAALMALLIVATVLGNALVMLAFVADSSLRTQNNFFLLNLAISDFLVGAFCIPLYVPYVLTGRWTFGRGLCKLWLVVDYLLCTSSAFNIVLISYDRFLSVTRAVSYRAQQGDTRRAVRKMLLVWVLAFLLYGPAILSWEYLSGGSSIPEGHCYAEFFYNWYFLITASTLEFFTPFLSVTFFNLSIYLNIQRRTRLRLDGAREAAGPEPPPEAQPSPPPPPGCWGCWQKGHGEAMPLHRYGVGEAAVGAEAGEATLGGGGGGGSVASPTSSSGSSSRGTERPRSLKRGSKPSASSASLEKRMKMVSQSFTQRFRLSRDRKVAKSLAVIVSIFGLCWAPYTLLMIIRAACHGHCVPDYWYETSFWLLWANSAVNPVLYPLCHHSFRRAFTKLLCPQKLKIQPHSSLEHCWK
Chain of Histamine H1 receptor (Homo sapiens) (P35367 whole entry): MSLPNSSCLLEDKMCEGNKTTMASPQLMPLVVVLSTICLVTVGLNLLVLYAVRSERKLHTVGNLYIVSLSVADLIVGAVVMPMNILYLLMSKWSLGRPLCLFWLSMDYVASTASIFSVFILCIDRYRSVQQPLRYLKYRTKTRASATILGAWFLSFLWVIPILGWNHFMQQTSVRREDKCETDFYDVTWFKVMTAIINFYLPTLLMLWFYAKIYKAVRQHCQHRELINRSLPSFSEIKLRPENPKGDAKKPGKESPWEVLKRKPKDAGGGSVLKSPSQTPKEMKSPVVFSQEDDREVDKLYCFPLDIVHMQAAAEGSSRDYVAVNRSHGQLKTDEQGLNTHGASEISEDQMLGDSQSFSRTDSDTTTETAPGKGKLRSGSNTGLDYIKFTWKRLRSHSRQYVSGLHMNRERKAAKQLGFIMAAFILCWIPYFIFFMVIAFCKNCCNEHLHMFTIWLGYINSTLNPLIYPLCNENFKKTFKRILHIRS
T2 sequence (Q9H3N8 whole entry): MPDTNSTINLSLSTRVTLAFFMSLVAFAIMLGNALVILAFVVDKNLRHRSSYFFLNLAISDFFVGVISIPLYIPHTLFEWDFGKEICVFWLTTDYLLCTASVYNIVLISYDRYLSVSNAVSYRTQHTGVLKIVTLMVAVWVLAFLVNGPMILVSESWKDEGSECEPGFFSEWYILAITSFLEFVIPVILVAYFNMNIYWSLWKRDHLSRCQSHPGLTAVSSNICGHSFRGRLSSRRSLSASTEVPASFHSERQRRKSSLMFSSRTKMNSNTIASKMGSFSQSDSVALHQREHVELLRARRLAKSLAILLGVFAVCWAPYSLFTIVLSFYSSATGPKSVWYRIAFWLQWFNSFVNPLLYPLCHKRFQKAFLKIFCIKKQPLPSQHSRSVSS
Chain of Histamine H2 receptor (Homo sapiens) (P25021 whole entry): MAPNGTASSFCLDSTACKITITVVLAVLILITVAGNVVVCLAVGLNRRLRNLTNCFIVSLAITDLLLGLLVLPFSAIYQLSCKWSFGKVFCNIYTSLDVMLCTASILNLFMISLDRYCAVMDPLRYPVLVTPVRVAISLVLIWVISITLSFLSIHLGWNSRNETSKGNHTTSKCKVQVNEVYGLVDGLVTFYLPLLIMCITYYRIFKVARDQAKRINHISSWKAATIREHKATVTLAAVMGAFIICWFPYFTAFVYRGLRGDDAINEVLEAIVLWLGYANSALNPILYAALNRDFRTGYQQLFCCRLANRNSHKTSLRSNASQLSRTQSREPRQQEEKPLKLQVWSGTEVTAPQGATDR

As for `Nc1nc2ccccc2nc1NC(=O)c1ccc(CN2CCCCC2)cc1` [listing 1 of 3 here], the inhibition in [1] is 74.4% and 65.3%. The inhibition entry in [2] and in [3] was “inactive” throughout. For the same molecule, in [4], the inhibition entry is “Active”.

On to `Nc1nc2ccccc2nc1NCC(=O)Nc1ccc(CN2CCCCC2)cc1`, for which the IC50 in [5] (read-out: IC50) is 1160 nM; in assay [6] (hek293), “Not Active”.

Turning to `Nc1nc2ccccc2nc1NC(=O)C1CCN(Cc2ccccc2)CC1`, the IC50 entry in assay [5] and in assay [6] (hek293) was “Not Active” in each case.

`CCN(CC)Cc1ccc(OCCNc2nc3ccccc3nc2N)cc1`: the figures for the IC50 in assay [5] (read-out: IC50), in assay [7] and in assay [6] (hek293) were 3870 nM, 182 nM and “Not Active”, respectively. In addition, the inhibition entry in assay [2] and in assay [3] was “inactive” throughout. Besides, the inhibition result in assay [4] is “Active”.

`CN1CCN(Cc2ccc(OCCNc3nc4ccccc4nc3N)cc2)CC1`: the IC50 result in assay [5] and in assay [6] (hek293) was “Not Active” throughout.

For the molecule `Cl.Nc1nc2ccccc2nc1NC(=O)c1ccc(CN2CCCC2)cc1`, the IC50 result in [5] and in [6] (hek293) was “Not Active” throughout. In addition, the inhibition in [1] was found to be 0.8%.

Consider `Nc1nc2ccccc2nc1C(=O)Nc1ccc(CN2CCCCC2)cc1`, for which the IC50 in assay [5] (read-out: IC50) was 892 nM; in [6] (hek293) it was “Not Active”.

Take `S=C(NC1CCCCC1)N1CCC(c2cnc[nH]2)CC1` [THIOPERAMIDE]: the IC50 entry in [6] (hek293) is listed as “Not Active”. In addition, the inhibition entry in assay [2] and in [3] was “inactive” throughout.

In the case of `Nc1nc2ccccc2nc1NCc1ccc(CN2CCCCC2)cc1`, the IC50 in assay [5] (read-out: IC50) was 476 nM; in assay [6] (hek293) it was “Not Active”.

As for `Nc1nc2ccccc2nc1NCC(=O)NC1CCN(Cc2ccccc2)CC1`, the figures for the IC50 in [5] (read-out: IC50) and in assay [6] (hek293) were 1330 nM and “Not Active”, respectively. Besides, in assay [1], the inhibition amounted to 4.5%.

Regarding `Nc1nc2ccccc2nc1NCCCOc1ccc(CN2CCCCC2)cc1`, the half-inhibitory concentration (IC50) was 1930 nM in assay [5] (read-out: IC50) and “Not Active” in assay [6] (hek293).

With `Nc1nc2ccccc2nc1/N=C/c1ccc(CN2CCCCC2)cc1`, the IC50 was 748 nM in assay [5] (read-out: IC50) and “Not Active” in assay [6] (hek293).

Molecule `COc1cc2c(cc1OC)C(=O)C(Oc1ccc(CN3CCCC3)cc1)C2` (stereo not given) yielded an IC50 in assay [8] of 50 nM.

For the molecule `Nc1nc2ccccc2nc1NCC(=O)Nc1ccc(CN2CCCC2)cc1`, the results for the IC50 in assay [5] (read-out: IC50) and in assay [6] (hek293) were 1170 nM and “Not Active”, respectively.

On to `Nc1nc2ccccc2nc1NC(=O)c1ccc(CN2CCCCC2)cc1` [listing 2 of 3 here], for which the half-maximal inhibitory concentration (IC50) in assay [5] (read-out: IC50) is 483 nM; in [7], 280 nM; in [6] (read-out: IC50) it was 189 nM; in [9], > 10000 nM.

`Nc1nc2ccccc2nc1C(=O)Nc1ccc(CN2CCCC2)cc1`: the IC50 in [5] (read-out: IC50) was found to be 1500 nM; in assay [7], 260 nM; in assay [6] (read-out: IC50) it was 378 nM. For the same molecule, the inhibition in assay [1] came out at 72.8%. For the same molecule, the inhibition result in assay [2] and in [3] was “inactive” in each case. Besides, in assay [4], the inhibition result is “Active”.

Turning to `Nc1nc2ccccc2nc1CNc1ccc(CN2CCCCC2)cc1`, the IC50 result in [5] is “Not Active”; in [7] it was 130 nM; in [6] (hek293), “Not Active”. Moreover, the inhibition result in assay [2] and in [3] was “inactive” each time. In addition, in [4], the inhibition entry was “Active”.

For `Nc1nc2ccccc2nc1C(=O)NC1CCN(Cc2ccccc2)CC1`, the IC50 result in assay [5] and in [6] (hek293) was “Not Active” in each case.

For `Nc1nc2ccccc2nc1NC(=O)c1ccc(CN2CCCCC2)cc1` [listing 3 of 3 here], the IC50 in [5] (read-out: IC50) is 313 nM; in [7] it was 511 nM; in assay [6] (read-out: IC50), 171 nM; in assay [9] (hek293), > 10000 nM.

Turning to `Nc1nc2ccccc2nc1NCCOc1ccc(CN2CCCCC2)cc1`, the IC50 in assay [5] (read-out: IC50) is 1600 nM; in assay [7], 52.4 nM; in assay [6] (hek293), “Not Active”. Besides, the inhibition entry in assay [2] and in [3] was “inactive” throughout. Besides, the inhibition result in assay [4] was “Active”.
